Measurements published in ChEMBL document CHEMBL3856229, “Hybrid Antibiotic Overcomes Resistance in P. aeruginosa by Enhancing Outer Membrane Penetration and Reducing Efflux” (J Med Chem, 2016).
≈ marks a conversion by molar mass, not a printed value.

What was measured:
Enterococcus faecium = assay: Antibacterial activity against Enterococcus faecium ATCC 27270 after 24 hrs by microtitre broth dilution method; format: functional; conditions: ATCC 27270, 24 h
Pseudomonas aeruginosa [1] = assay: Antibacterial activity against multidrug-resistant/tobramycin-susceptible Pseudomonas aeruginosa isolate 86067; format: functional
Pseudomonas aeruginosa [2] = assay: Antibacterial activity against multidrug-resistant/tobramycin-susceptible Pseudomonas aeruginosa isolate 86079; format: functional
Pseudomonas aeruginosa [3] = assay: Antibacterial activity against multidrug/extremely drug-resistant/colistin-susceptible Pseudomonas aeruginosa isolate 101885; format: functional
Pseudomonas aeruginosa [4] = assay: Antibacterial activity against multidrug/extremely drug-resistant/colistin-susceptible Pseudomonas aeruginosa isolate 262-101856; format: functional
Klebsiella pneumoniae = assay: Antibacterial activity against Klebsiella pneumoniae ATCC 13883 after 24 hrs by microtitre broth dilution method; format: functional; conditions: ATCC 13883, 24 h
Escherichia coli [5] = assay: Antibacterial activity against gentamicin/tobramycin/ciprofloxacin-resistant Escherichia coli isolate CANWARD-2011 97615 harboring AAC3-2A after 24 hrs by microtitre broth dilution method; format: functional; conditions: isolate CANWARD-2011 97615, 24 h
Pseudomonas aeruginosa [6] = assay: Antibacterial activity against gentamicin/tobramycin-resistant Pseudomonas aeruginosa isolate CANWARD-2011 96846 after 24 hrs by microtitre broth dilution method; format: functional; conditions: isolate CANWARD-2011 96846, 24 h
Staphylococcus aureus [7] = assay: Antibacterial activity against methicillin-resistant Staphylococcus aureus ATCC 33592 after 24 hrs by microtitre broth dilution method; format: functional; conditions: ATCC 33592, 24 h
Escherichia coli [8] = assay: Antibacterial activity against Escherichia coli ATCC 25922 after 24 hrs by microtitre broth dilution method; format: functional; conditions: ATCC 25922, 24 h
Pseudomonas aeruginosa [9] = assay: Antibacterial activity against pandrug-resistant Pseudomonas aeruginosa isolate 91433; format: functional
Enterococcus faecalis = assay: Antibacterial activity against Enterococcus faecalis ATCC 29212 after 24 hrs by microtitre broth dilution method; format: functional; conditions: ATCC 29212, 24 h
Pseudomonas aeruginosa [10] = assay: Antibacterial activity against multidrug-resistant/tobramycin-susceptible Pseudomonas aeruginosa isolate 86052; format: functional
Staphylococcus aureus [11] = assay: Antibacterial activity against Staphylococcus aureus ATCC 29213 after 24 hrs by microtitre broth dilution method; format: functional; conditions: ATCC 29213, 24 h
Escherichia coli [12] = assay: Antibacterial activity against gentamicin-resistant Escherichia coli isolate CAN-ICU 61714 after 24 hrs by microtitre broth dilution method; format: functional; conditions: isolate CAN-ICU 61714, 24 h
Pseudomonas aeruginosa [13] = assay: Antibacterial activity against multidrug/extremely drug-resistant/colistin-susceptible Pseudomonas aeruginosa isolate 100036; format: functional
[14] = test system: Staphylococcus epidermidis; assay: Antibacterial activity against methicillin-resistant Staphylococcus epidermidis isolate CAN-ICU 61589 after 24 hrs by microtitre broth dilution method; format: functional; conditions: isolate CAN-ICU 61589, 24 h
Pseudomonas aeruginosa [15] = assay: Antibacterial activity against multidrug-resistant/tobramycin-susceptible Pseudomonas aeruginosa isolate 83182; format: functional
Escherichia coli [16] = assay: Antibacterial activity against amikacin-resistant Escherichia coli isolate CAN-ICU 63074 after 24 hrs by microtitre broth dilution method; format: functional; conditions: isolate CAN-ICU 63074, 24 h
Streptococcus pneumoniae = assay: Antibacterial activity against Streptococcus pneumoniae ATCC 49619 after 24 hrs by microtitre broth dilution method; format: functional; conditions: ATCC 49619, 24 h
Pseudomonas aeruginosa [17] = assay: Antibacterial activity against multidrug/extremely drug-resistant/colistin-susceptible Pseudomonas aeruginosa isolate 260-97103; format: functional
[18] = test system: Staphylococcus epidermidis; assay: Antibacterial activity against methicillin-susceptible Staphylococcus epidermidis isolate CANWARD-2008 81388 after 24 hrs by microtitre broth dilution method; format: functional; conditions: isolate CANWARD-2008 81388, 24 h
Pseudomonas aeruginosa [19] = assay: Antibacterial activity against multidrug-resistant/tobramycin-susceptible Pseudomonas aeruginosa isolate 86053; format: functional
[20] = test system: Stenotrophomonas maltophilia; assay: Antibacterial activity against Stenotrophomonas maltophilia isolate CAN-ICU 62584 after 24 hrs by microtitre broth dilution method; format: functional; conditions: isolate CAN-ICU 62584, 24 h
Pseudomonas aeruginosa [21] = assay: Antibacterial activity against multidrug/extremely drug-resistant/colistin-susceptible Pseudomonas aeruginosa isolate 259-96918; format: functional
Acinetobacter baumannii = assay: Antibacterial activity against Acinetobacter baumannii isolate CAN-ICU 63169 after 24 hrs by microtitre broth dilution method; format: functional; conditions: isolate CAN-ICU 63169, 24 h
Pseudomonas aeruginosa [22] = assay: Antibacterial activity against multidrug/extremely drug-resistant/colistin-susceptible Pseudomonas aeruginosa isolate 264-104354; format: functional
Pseudomonas aeruginosa [23] = assay: Antibacterial activity against Pseudomonas aeruginosa ATCC 27853 after 24 hrs by microtitre broth dilution method; format: functional; conditions: ATCC 27853, 24 h
Pseudomonas aeruginosa [24] = assay: Antibacterial activity against Pseudomonas aeruginosa PAO1; format: functional
Pseudomonas aeruginosa [25] = assay: Antibacterial activity against gentamicin-resistant Pseudomonas aeruginosa isolate CAN-ICU 62308 after 24 hrs by microtitre broth dilution method; format: functional; conditions: isolate CAN-ICU 62308, 24 h
[26] = Inhibition of Pseudomonas aeruginosa DNA gyrase A assessed as inhibition of DNA supercoiling using PBR322 DNA as substrate after 30 mins by SYBR Gold staining based agarose gel electrophoresis
[27] = Inhibition of circular DNA translation in Escherichia coli S30 extract after 60 mins by luciferase reporter gene assay
Method in brief: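 Translation was run in an E. coli S30 extract with a luciferase read-out. Luminescence is expressed as a percentage of the no-antibiotic control, taken as 100%.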

Row | SMILES | MIC (Enterococcus faecium) | MIC (Pseudomonas aeruginosa [4]) | MIC (Klebsiella pneumoniae) | MIC (Escherichia coli [5]) | MIC (Pseudomonas aeruginosa [6]) | MIC (Staphylococcus aureus [7]) | MIC (Escherichia coli [8]) | MIC (Enterococcus faecalis) | MIC (Staphylococcus aureus [11]) | MIC (Escherichia coli [12]) | MIC [14] | MIC (Escherichia coli [16]) | MIC (Streptococcus pneumoniae) | MIC (Pseudomonas aeruginosa [17]) | MIC [18] | MIC [20] | MIC (Pseudomonas aeruginosa [21]) | MIC (Acinetobacter baumannii) | MIC (Pseudomonas aeruginosa [22]) | MIC (Pseudomonas aeruginosa [23]) | other results
1 | O=C(O)c1cn(C2CC2)c2cc(N3CCNCC3)c(F)cc2c1=O [CIPROFLOXACIN] | 8 µg/mL (≈ 24.1 µM) | 16 to 32 µg/mL (≈ 48.3 to 96.6 µM) | ≤ 0.25 µg/mL | 256 µg/mL (≈ 773 µM) | 4 µg/mL (≈ 12.1 µM) | ≤ 0.25 µg/mL | ≤ 0.25 µg/mL | 1 µg/mL (≈ 3.02 µM) | ≤ 0.25 µg/mL | ≤ 0.25 µg/mL | 128 µg/mL (≈ 386 µM) | ≤ 0.25 µg/mL | 1 µg/mL (≈ 3.02 µM) | 16 to 64 µg/mL (≈ 48.3 to 193 µM) | ≤ 0.25 µg/mL | 32 µg/mL (≈ 96.6 µM) | 256 µg/mL (≈ 773 µM) | 2 µg/mL (≈ 6.04 µM) | 16 to 32 µg/mL (≈ 48.3 to 96.6 µM) | 1 µg/mL (≈ 3.02 µM) | MIC (Pseudomonas aeruginosa [1]): 4 µg/mL (≈ 12.1 µM); MIC (Pseudomonas aeruginosa [2]): > 16 µg/mL; MIC (Pseudomonas aeruginosa [3]): 32 µg/mL (≈ 96.6 µM); MIC (Pseudomonas aeruginosa [9]): 4 to 8 µg/mL (≈ 12.1 to 24.1 µM); MIC (Pseudomonas aeruginosa [10]): > 16 µg/mL; MIC (Pseudomonas aeruginosa [13]): 64 µg/mL (≈ 193 µM); MIC (Pseudomonas aeruginosa [15]): 4 µg/mL (≈ 12.1 µM); MIC (Pseudomonas aeruginosa [19]): > 16 µg/mL; MIC (Pseudomonas aeruginosa [24]): < 0.2 µg/mL
2 | COc1c(N2C[C@@H]3CCCN(CCCCCCCCCCCCOC[C@H]4O[C@H](O[C@@H]5[C@@H](O)[C@H](O[C@H]6O[C@H](CN)[C@@H](O)C[C@H]6N)[C@@H](N)C[C@H]5N)[C@H](O)[C@@H](N)[C@@H]4O)[C@@H]3C2)c(F)cc2c(=O)c(C(=O)O)cn(C3CC3)c12.Cl.Cl.Cl.Cl.Cl | 16 µg/mL | > 32 µg/mL | 16 µg/mL | 128 µg/mL | 64 µg/mL | 16 µg/mL | 16 µg/mL | 32 µg/mL | 16 µg/mL | 64 µg/mL | 8 µg/mL | 64 µg/mL | 64 µg/mL | 32 µg/mL | 8 µg/mL | > 128 µg/mL | > 32 µg/mL | > 128 µg/mL | > 32 µg/mL | 64 µg/mL | MIC (Pseudomonas aeruginosa [25]): 32 µg/mL; IC50 [26]: 2600 nM; MIC (Pseudomonas aeruginosa [24]): > 32 µg/mL
3 | COc1c(N2C[C@@H]3CCCN(CCCCCCCCCCCCO[C@H]4[C@@H](O[C@@H]5[C@@H](O)[C@H](O[C@H]6O[C@H](CN)[C@@H](O)C[C@H]6N)[C@@H](N)C[C@H]5N)O[C@H](CO)[C@@H](O)[C@@H]4N)[C@@H]3C2)c(F)cc2c(=O)c(C(=O)O)cn(C3CC3)c12.Cl.Cl.Cl.Cl.Cl | 16 µg/mL | 32 µg/mL | 4 µg/mL | 128 µg/mL | > 128 µg/mL | 8 µg/mL | 4 µg/mL | 32 µg/mL | 4 µg/mL | 64 µg/mL | 8 µg/mL | 32 µg/mL | 32 µg/mL | > 32 µg/mL | 2 µg/mL | > 128 µg/mL | > 32 µg/mL | 128 µg/mL | 32 µg/mL | 16 µg/mL | IC50 [27]: 130 nM; MIC (Pseudomonas aeruginosa [25]): 128 µg/mL; IC50 [26]: 2100 nM; MIC (Pseudomonas aeruginosa [24]): > 32 µg/mL
